# Measurements as given in ChEMBL document CHEMBL3526127, “Absorption, elimination, and metabolism of CS-1036, a novel α-amylase inhibitor in rats and monkeys, and the relationship between gastrointestinal distribution and suppression of glucose absorption” (Drug Metab Dispos, 2013).
# Columns and labels:
# [1] = Ratio of drug level in blood to plasma in F344 rat after 5 mins; format: ADME
# [2] = Drug distribution in F344 rat cecum at 1 mg/kg, po administered as single dose after 4 hrs by scintillation counting method; format: ADME, organism-based, Caecum; parameters: dose 1 mg/kg, route oral; settings: in vivo
# Method in brief: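 [14C]-labelled drug (1 mg/kg, 42.4 µCi/kg) was given orally to fasted F344 rats (148–168 g, n = 3). Contents of stomach, duodenum+jejunum, ileum and cecum were washed out with water at 0.5–8 h, homogenized, solubilized and counted by liquid scintillation. Results are % of dose, mean ± S.D.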
# [3] = Drug excretion in F344 rat expired air at 1 mg/kg, po administered as single dose after 0 to 48 hrs by scintillation counting method; format: ADME, organism-based; parameters: dose 1 mg/kg, route oral; settings: in vivo
# Method in brief: (§1)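 Fasted F344 rats (152–156 g iv via tail vein; 154–159 g oral; n = 4) received [14C]-labelled drug at 1 mg/kg (41.9 µCi/kg). Animals were kept in metabolic cages; urine and feces were collected to 168 h, and expired CO2 was trapped in 2-aminoethanol/2-methoxyethanol (1:1) to 48 h. Samples were counted by liquid scintillation (feces homogenized). Results are % of dose, mean ± S.D.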
# [4] = Drug metabolism in anaerobic culture broth of monkey feces assessed as 1,4-dideoxy-1,4-imino-D-arabinitol formation at 63.5 uCi/ml after 24 hrs at 35 degC by LC-MS/MS method; settings: cynomolgus monkey
# [5] = Drug excretion in cynomolgus monkey urine at 3 mg/kg, po administered as single dose after 48 hrs by scintillation counting method; settings: in vivo
# [6] = Drug metabolism in F344 rat feces assessed as 1,4-dideoxy-1,4-imino-D-arabinitol formation by LC-MS/MS method; format: ADME, tissue-based
# [7] = Drug excretion in F344 rat feces at 1 mg/kg, iv administered as single dose after 0 to 168 hrs by scintillation counting method; format: ADME, organism-based; parameters: dose 1 mg/kg, route intravenous; settings: in vivo; method in brief: as §1
# [8] = system: Plasma; assay: Drug metabolism in po dosed monkey plasma by LC-MS/MS method; settings: cynomolgus monkey, in vivo
# [9] = Drug excretion in F344 rat urine at 1 mg/kg, po administered as single dose after 24 hrs by scintillation counting method; format: ADME, organism-based; parameters: dose 1 mg/kg, route oral; settings: in vivo
# Method in brief: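 [14C]-labelled drug (1 mg/kg, 42.2 µCi/kg) was given orally to fasted F344 rats (164–168 g, n = 3). Urine and feces were collected to 24 h; feces were homogenized in 9 volumes of water, combusted and counted. Parent fraction came from the excreted radioactivity times the radio-HPLC (HILIC) peak-area ratio; mean ± S.D.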
# [10] = system: Rattus norvegicus; assay: Total drug excretion in bile duct cannulated F344 rat at 1 mg/kg, po administered as single dose after 0 to 48 hrs by scintillation counting method; format: ADME, organism-based; parameters: dose 1 mg/kg, route oral; settings: in vivo
# Method in brief: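 Under ether anesthesia, the common bile duct of fasted F344 rats was cannulated. After recovery, rats received 1 mg/kg (41.9 µCi/kg) of the 14C-labelled compound iv or by oral gavage (n = 4). They were kept in Bollman cages, and bile was collected at 0–6, 6–24, 24–30 and 30–48 h at 4°C. Radioactivity was measured by liquid scintillation counting as % of dose.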
# [11] = Half life in cynomolgus monkey at 0.3 mg/kg, iv administered as single dose by LC-MS/MS method; format: ADME, organism-based, Macaca fascicularis; parameters: dose 0.3 mg/kg, route intravenous; settings: in vivo
# Method in brief: (§2)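 Male F344 rats (146–185 g) and male cynomolgus monkeys (3.48–4.29 kg), n = 4 each, fasted overnight, received single iv or oral doses of 0.3, 1.0, 3.0 or 10.0 mg/kg. Monkeys had 2-week washouts between doses. Plasma was sampled to 48 h and assayed by LC-MS/MS with deuterated internal standard. Noncompartmental analysis: tmax observed; t1/2 by regression on ≥3 terminal log points; Vss = dose·AUMC/(AUC0–inf)²; Foral = oral/iv AUC0–inf at the same dose.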
# [12] = Cmax in cynomolgus monkey at 10 mg/kg, po administered as single dose by LC-MS/MS method; format: ADME, organism-based, Macaca fascicularis; parameters: dose 10 mg/kg, route oral; settings: in vivo
# Method in brief: (§3)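 Fasted male F344 rats (146–185 g) and cynomolgus monkeys (3.48–4.29 kg), n = 4 each, received a single oral dose; monkeys had 2-week washouts. Plasma sampled up to 48 h, stored at […], assayed by LC-MS/MS with a deuterated internal standard. Cmax taken from observed data by noncompartmental analysis; mean ± S.D. (n = 3 or 4).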
# [13] = Tmax in cynomolgus monkey at 10 mg/kg, po administered as single dose by LC-MS/MS method; format: ADME, organism-based, Macaca fascicularis; parameters: dose 10 mg/kg, route oral; settings: in vivo; method in brief: as §2
# [14] = Clearance in F344 rat at 10 mg/kg, iv administered as single dose by LC-MS/MS method; format: ADME, organism-based; parameters: dose 10 mg/kg, route intravenous; settings: in vivo
# Method in brief: (§4)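 Fasted male F344 rats (146–185 g) and male cynomolgus monkeys (3.48–4.29 kg), n = 4 each, received a single iv dose; monkeys had 2-week washouts between doses. Blood was sampled up to 48 h and plasma stored at […]. Plasma parent was quantified by LC-MS/MS with a deuterated internal standard. CL = dose/AUC0–inf by noncompartmental analysis; mean ± S.D.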
# [15] = Clearance in cynomolgus monkey at 1 mg/kg, iv administered as single dose by LC-MS/MS method; format: ADME, organism-based, Macaca fascicularis; parameters: dose 1 mg/kg, route intravenous; settings: in vivo; method in brief: as §4
# [16] = Oral bioavailability in cynomolgus monkey at 10 mg/kg administered as single dose by LC-MS/MS method; format: ADME, organism-based, Macaca fascicularis; settings: in vivo; method in brief: as §2
# [17] = AUC (0 to infinity) in F344 rat at 1 mg/kg, po administered as single dose by LC-MS/MS method; format: ADME, organism-based; parameters: dose 1 mg/kg, route oral, time infinity; settings: plasma
# Method in brief: (§5)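 Fasted male F344 rats (146–185 g) or male cynomolgus monkeys (3.48–4.29 kg), n = 4 per dose, given single iv or oral dose of 0.3, 1.0, 3.0 or 10.0 mg/kg; monkeys dosed with 2-week washouts. Blood sampled to 48 h; plasma stored frozen. LC-MS/MS with deuterated internal standard. Noncompartmental analysis: AUClast by trapezoidal rule; AUC0–inf = AUClast + Ctz/terminal rate constant; mean ± S.D.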
# [18] = Volume of distribution at steady state in F344 rat at 3 mg/kg, iv administered as single dose by LC-MS/MS method; format: ADME, organism-based; parameters: dose 3 mg/kg, route intravenous; settings: in vivo, read-out: Vdss; method in brief: as §2
# [19] = AUClast in F344 rat at 3 mg/kg, iv administered as single dose by LC-MS/MS method; format: ADME, organism-based; parameters: time 0 - last, dose 3 mg/kg, route intravenous; settings: plasma; method in brief: as §5
# [20] = Half life in F344 rat at 1 mg/kg, iv administered as single dose by LC-MS/MS method; format: ADME, organism-based; parameters: dose 1 mg/kg, route intravenous; settings: in vivo
# Method in brief: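 Fasted male F344 rats (146–185 g, n = 4 per dose) received single i.v. CS-1036. Plasma was sampled up to 48 h and analysed by LC-MS/MS. t1/2 came from noncompartmental regression of three or more log-transformed terminal-phase points. Mean ± S.D.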
# [21] = Volume of distribution at steady state in F344 rat at 0.3 mg/kg, iv administered as single dose by LC-MS/MS method; format: ADME, organism-based; parameters: dose 0.3 mg/kg, route intravenous; settings: in vivo, read-out: Vdss; method in brief: as §2
# [22] = Cmax in F344 rat at 1 mg/kg, po administered as single dose by LC-MS/MS method; format: ADME, organism-based; parameters: dose 1 mg/kg, route oral; settings: in vivo; method in brief: as §3
# [23] = Cmax in cynomolgus monkey at 3 mg/kg, po administered as single dose by LC-MS/MS method; format: ADME, organism-based, Macaca fascicularis; parameters: dose 3 mg/kg, route oral; settings: in vivo; method in brief: as §3
# [24] = Oral bioavailability in cynomolgus monkey at 1 mg/kg administered as single dose by LC-MS/MS method; format: ADME, organism-based, Macaca fascicularis; settings: in vivo; method in brief: as §2
smiles,measurement,setting,value
C[C@H]1O[C@@H](O[C@H]2[C@H](O)[C@@H](O)[C@@H](O[14C@H]3[14C@H](O)[14CH2]N[14C@@H]3[14CH2]O)O[C@@H]2CO)[C@H](O)[C@@H](O)[C@@H]1O,blood plasma ratio at 5 min,[1],0.575
same,Drug uptake,[2],49.4%
same,Drug excretion,[3],2.34%
same,Drug metabolism,[4],metabolite_detected
same,Drug excretion,[5],2.9%
same,Drug metabolism,[6],metabolite_detected
same,Drug excretion,[7],17.82%
same,Drug metabolism,[8],metabolite_not_detected
same,Drug excretion,[9],1.4%
same,Drug excretion,[10],0.59%
C[C@H]1O[C@@H](O[C@H]2[C@H](O)[C@@H](O)[C@@H](O[C@H]3[C@H](O)CN[C@@H]3CO)O[C@@H]2CO)[C@H](O)[C@@H](O)[C@@H]1O,half-life,[11],2.51 h
same,Cmax,[12],152 ng/mL
same,Tmax,[13],1.75 h
same,clearance,[14],3.16 mL/min/kg
same,clearance,[15],2.84 mL/min/kg
same,bioavailability,[16],1.2%
same,AUC(0-inf),[17],115 ng·h/mL
same,Vd,[18],0.219 L/kg
same,AUC(0-t),[19],18700 ng·h/mL
same,half-life,[20],18.4 h
same,Vd,[21],0.218 L/kg
same,Cmax,[22],45.5 ng/mL
same,Cmax,[23],44.8 ng/mL
same,bioavailability,[24],0.983%
